Results pooled from the literature.
Observed: metabolic stability

Compound | species | sample | concentration | half-life [min]
O=C(O)Cc1ccccc1Nc1c(Cl)cccc1Cl | mouse | liver microsomes |  | 60.8
O=C1CCC(N2Cc3cc(Nc4noc5cc(F)ccc45)ccc3C2=O)C(=O)N1 (centres unmarked) | CD-1 mouse | hepatocytes |  | > 216
CCOc1ccc2ccc(=O)oc2c1 | male CD-1 mouse | hepatocytes | 1 µM | < 15
O=C(c1ccc(F)cc1)C1CCN(CCn2c(=O)[nH]c3ccccc3c2=O)CC1 | mouse | liver microsomes |  | 22.8
CC(C)Oc1ccc(S(=O)(=O)c2ccc(Oc3cc(OCC(N)=O)c(C(=O)C(Cl)Cl)cc3[N+](=O)[O-])cc2)cc1 | mouse | liver microsomes | 20 µM | 7.2
O=c1ccc2ccc(O)cc2o1 | mouse | liver microsomes |  | 2
O=c1ccc2cc(O)ccc2o1 | mouse | liver microsomes | 20 µM | 8.22
CC1(CN)CCN(c2cnc3c(Sc4ccncc4Cl)n[nH]c3n2)CC1 | mouse | liver microsomes |  | 630
